# Measured values of several laboratories.
# Compare with care: the assays were run in different laboratories.
# CDK17: Cyclin-dependent kinase 17 (CDK17, Homo sapiens, UniProt Q00537)
# CDK17 with cyclin Y: Cyclin-dependent kinase 17, with cyclin Y (CDK17, Homo sapiens, UniProt Q00537)
SMILES,target,read-out,mode,method,tested at,endpoint,value
Cn1c2c(Cl)c(Cl)ccc2c2cn[nH]c(=O)c21,CDK17,thermal stability,,DSF,10 µM,ΔTm,0.5 °C
Cc1nccc(COC(=O)N2C[C@@H]3[C@@H](CNC(=O)c4ccc5[nH]nnc5c4)[C@@H]3C2)n1,CDK17,cell-free assay,,competition with immobilised ligand,1 µM,remaining binding,90%
Cc1ccc(C(=O)NCc2ccsc2)cc1C#Cc1cn(C(C)C)c2ncnc(N)c12,CDK17 with cyclin Y,enzyme activity,inhibitor,,1 µM,activity vs control,104%
Cc1sc(C(=O)NC2COC2)cc1-n1cc(NC(=O)Nc2c(F)cccc2Cl)cn1,CDK17 with cyclin Y,enzyme activity,inhibitor,,10 µM,remaining activity,102%
CC(C)CC(=O)N1CCc2nc(-c3ccc(Br)cc3)nc(N(C)Cc3ccccc3)c2C1,CDK17,cell-free assay,,competition with immobilised ligand,0.1 µM,remaining binding,100%
Cc1ccc(C(=O)Nc2ccc(CN3CCN(C)CC3)c(C(F)(F)F)c2)cc1C#Cc1cnc2cccnn12,CDK17,enzyme activity,inhibitor,,23.5 nM,remaining activity,7.6%
COc1cccc2c(NCc3ccccc3)nc(-n3c(N)nc4ccccc43)nc12,CDK17,target engagement in cells,inhibitor,chemoproteomics,20 mM,inhibition,-40.2%
Cn1c2c(Cl)c(Cl)ccc2c2cc[nH]c(=O)c21,CDK17,thermal stability,,DSF,10 µM,ΔTm,-0.4 °C
O=C(Nc1cnc(Oc2ccc(F)cc2)nc1)N1CCc2ncccc2[C@@H]1c1ccc(F)cc1,CDK17,cell-free assay,,competition with immobilised ligand,1 µM,remaining binding,97%
CCC1(CC)NC(=O)c2c(c3ccc(Cl)c(Cl)c3n2C)C1C#N (stereo not drawn),CDK17,thermal stability,,DSF,10 µM,ΔTm,0.7 °C
CCCOc1ccc([C@H]2[C@H](C(=O)O)[C@@H](c3ccc4c(c3)OCO4)CN2CC(=O)Nc2c(CC)cccc2CC)cc1,CDK17,cell-free assay,,competition with immobilised ligand,1 µM,remaining binding,91%
C[C@@H]1CCN(c2nccc(-c3cnn4ncccc34)n2)C1,CDK17,binding,,,1 µM,remaining binding,100%
